Results published in ChEMBL document CHEMBL2146408, “Primary amino acid derivatives: compounds with anticonvulsant and neuropathic pain protection activities” (J Med Chem, 2011).
Active and inactive are the calls of the source. The calls are words filed in the database; no cut-off is given here.

Columns and labels:
[1] = Neurotoxicity in ip dosed NMRI mouse assessed as minimal motor impairment after 30 mins; type: toxicity, organism-based; conditions: in vivo
Outline: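 Adult male NMRI mice dosed ip at UCB Pharma. Neurological toxicity was scored on the rotorod test 30 min after dosing.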

Mus musculus [2] = assay: Anticonvulsant activity in NMRI mouse assessed as protection against subcutaneous pentylenetetrazol-induced seizure at 30 to 300 mg/kg, ip after 0.5 to 4 hrs; type: functional, organism-based
Rattus norvegicus [3] = assay: Anticonvulsant activity in po dosed Sprague-Dawley rat assessed as protection against maximal electroshock-induced seizure after 30 mins; type: functional; conditions: 0.5 h
[4] = Neurotoxicity in po dosed Sprague-Dawley rat assessed as minimal motor impairment after 30 mins by rotorod test; type: toxicity, organism-based; conditions: in vivo
Mus musculus [5] = assay: Anticonvulsant activity in ip dosed NMRI mouse assessed as protection against maximal electroshock-induced seizure after 30 mins; type: functional; conditions: 0.5 h; for minimal effective dose: read-out: MED
Outline: (§1)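 Adult male NMRI mice dosed ip (UCB Pharma). MES test run per the Klitgaard procedure. […] Single-dose runs report the percentage of animals protected.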

Mus musculus [6] = assay: Anticonvulsant activity in ip dosed CF1 mouse assessed as protection against maximal electroshock-induced seizure after 30 mins; type: functional; conditions: 0.5 h
Outline: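 Adult male albino CF-1 (Carworth Farms No. 1) mice dosed ip under the NINDS ASP; maximal electroshock seizure test. For compounds with sufficient activity, a dose-response curve was run at the time of peak effect (hours).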

Mus musculus [7] = assay: Antinociceptive activity in ip dosed NMRI mouse assessed as inhibition of formalin-induced neuropathic pain after 30 mins; type: functional; conditions: 0.5 h
Outline: (§2)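 NMRI mice dosed ip at UCB Pharma, then tested in the formalin model of neuropathic pain. ED50 in mg/kg read 30 min after administration. Single-dose runs report the percentage protected.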

Mus musculus [8] = assay: Anticonvulsant activity in ip dosed NMRI mouse assessed as protection against 6 Hz psychomotor seizure after 30 mins; type: functional; conditions: 0.5 h; for minimal effective dose: read-out: MED
Outline: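 Adult male NMRI mice dosed ip (UCB Pharma). 6 Hz psychomotor seizure model at 44 mA, per Kaminski and co-workers.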

[9] = Neurotoxicity in ip dosed CF1 mouse assessed as minimal motor impairment after 30 mins; type: toxicity, organism-based; conditions: in vivo
Mus musculus [10] = species on record: Mus musculus; assay: Protective index, ratio of TD50 for NMRI mouse to ED50 for NMRI mouse formalin-induced neuropathic pain model; type: functional
Mus musculus [11] = assay: Antinociceptive activity in NMRI mouse assessed as inhibition of formalin-induced neuropathic pain at 25 mg/kg, ip after 30 mins; type: functional, organism-based; parameters: dose 25 mg/kg; outline: as §2
Mus musculus [12] = assay: Antinociceptive activity in NMRI mouse assessed as inhibition of formalin-induced neuropathic pain at 79 mg/kg, ip after 30 mins; type: functional; parameters: scale not given: the % may be the effect or the level left; conditions: route intraperitoneal; outline: as §2
Rattus norvegicus [13] = species on record: Rattus norvegicus; assay: Protective index, ratio of TD50 for Sprague-Dawley rat to ED50 for Sprague-Dawley rat by maximal electroshock seizure test; type: functional
Outline: (§3)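 Protective index computed as rotorod (mice) or behavioral (rats) TD50 divided by MES ED50, both in mg/kg in the same species and route.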

Mus musculus [14] = assay: Anticonvulsant activity in NMRI mouse assessed as protection against maximal electroshock-induced seizure at 46 mg/kg, ip after 30 mins; type: functional; conditions: route intraperitoneal; outline: as §1
Mus musculus [15] = species on record: Mus musculus; assay: Protective index, ratio of TD50 for NMRI mouse to ED50 for NMRI mouse by maximal electroshock seizure test; type: functional; outline: as §3
Mus musculus [16] = species on record: Mus musculus; assay: Protective index, ratio of TD50 for CF1 mouse to ED50 for CF1 mouse by maximal electroshock seizure test; type: functional; outline: as §3
Mus musculus [17] = assay: Antinociceptive activity in NMRI mouse assessed as inhibition of formalin-induced neuropathic pain at 75 mg/kg, ip after 30 mins; type: functional; parameters: scale not given: the % may be the effect or the level left; conditions: route intraperitoneal; outline: as §2

With CC(C)(C)[C@H](N)C(=O)NCc1ccccc1 the TD50 at 0.5 h [1] was 100 mg/kg, the Activity (Mus musculus [2]) was “inactive” and the ED50 (Rattus norvegicus [3]) was > 30 mg/kg. For the same molecule, the TD50 at 0.5 h [4] was > 30 mg/kg.

In the case of CC(=O)N[C@H](C)C(=O)NCc1ccccc1, the TD50 at 0.5 h [1] is reported as 210 mg/kg.

In the case of C[C@H](N)C(=O)NCc1ccccc1, the TD50 at 0.5 h [1] is reported as > 300 mg/kg, the Activity (Mus musculus [2]) is reported as “inactive” and the ED50 (Rattus norvegicus [3]) is reported as > 80 mg/kg. For the same molecule, the TD50 at 0.5 h [4] was > 80 mg/kg.

In the case of NCC(N)C(=O)NCc1ccccc1 (racemic), the ED50 (Mus musculus [5]) is reported as > 68 mg/kg.

Molecule CCCC(CCC)C(=O)O [VALPROIC ACID] has an ED50 (Mus musculus [6]) of 270 mg/kg.

In the case of NC(CO)C(=O)NCc1ccccc1 (racemic), the ED50 (Mus musculus [7]) is reported as > 62 mg/kg, the ED50 (Mus musculus [5]) is reported as > 62 mg/kg and the ED50 (Mus musculus [8]) is reported as > 62 mg/kg. The TD50 at 0.5 h [9] was > 110 mg/kg and the “Ratio TD50/ED50” value (Mus musculus [10]) was >1.8.

For N[C@@H](C(=O)NCc1ccccc1)C1CCCCC1, the ED50 (Mus musculus [5]) was 28 mg/kg, the minimal effective dose (Mus musculus [8]) was 140 mg/kg and the Activity (Mus musculus [11]) was “inactive”. The Activity (Mus musculus [12]) was 95%.

In the case of CC(N)C(=O)NCc1ccccc1 (racemic), the ED50 (Mus musculus [6]) is reported as > 100 mg/kg, the TD50 at 0.5 h [1] is reported as > 300 mg/kg and the Activity (Mus musculus [2]) is reported as “inactive”. The ED50 (Rattus norvegicus [3]) was 14 mg/kg, the TD50 at 0.5 h [4] was > 500 mg/kg and the “Ratio TD50/ED50” value (Rattus norvegicus [13]) was >36.

CCCC(NC(C)=O)C(=O)NCc1ccccc1 (racemic) gave an ED50 (Mus musculus [6]) of 38 mg/kg.

With CCC(C)C(N)C(=O)NCc1ccccc1 (racemic) the ED50 (Mus musculus [7]) was > 22 mg/kg, the minimal effective dose (Mus musculus [5]) was 46 mg/kg and the ED50 (Mus musculus [8]) was > 120 mg/kg. The Activity (Mus musculus [14]) was 100%.

For O=C1NC(=O)C(c2ccccc2)(c2ccccc2)N1 [PHENYTOIN], the TD50 at 0.5 h [4] was > 3000 mg/kg.

Molecule CC(=O)N[C@@H](C)C(=O)NCc1ccccc1 has a TD50 at 0.5 h [1] of 840 mg/kg.

For CC(=O)N[C@@H](C(=O)NCc1ccccc1)C(C)(C)C, the ED50 (Mus musculus [6]) was > 300 mg/kg and the TD50 at 0.5 h [1] was > 300 mg/kg.

With C[C@@H](N)C(=O)NCc1ccccc1 the TD50 at 0.5 h [1] was < 100 mg/kg, the Activity (Mus musculus [2]) was “inactive” and the ED50 (Rattus norvegicus [3]) was 19 mg/kg. The TD50 at 0.5 h [4] was > 30 mg/kg and the “Ratio TD50/ED50” value (Rattus norvegicus [13]) was >1.5.

With N[C@H](Cc1ccccc1)C(=O)NCc1ccccc1 the ED50 (Mus musculus [7]) was > 37 mg/kg, the ED50 (Mus musculus [5]) was 40 mg/kg and the minimal effective dose (Mus musculus [8]) was 81 mg/kg.

In the case of CSCC[C@@H](N)C(=O)NCc1ccccc1, the ED50 (Mus musculus [7]) is reported as > 76 mg/kg, the ED50 (Mus musculus [5]) is reported as 75 mg/kg and the minimal effective dose (Mus musculus [8]) is reported as 130 mg/kg.

For CC(=O)NC(C(=O)NCc1ccccc1)c1ccccn1 (racemic), the ED50 (Mus musculus [6]) was 11 mg/kg.

With CCC[C@@H](N)C(=O)NCc1ccccc1 the ED50 (Mus musculus [7]) was 35 mg/kg, the ED50 (Mus musculus [5]) was 21 mg/kg and the minimal effective dose (Mus musculus [8]) was 66 mg/kg. The TD50 at 0.5 h [9] was 57 mg/kg, the “Ratio TD50/ED50” value (Mus musculus [15]) was 2.8 and the “Ratio TD50/ED50” value (Mus musculus [10]) was 1.6.

In the case of CC(C)[C@@H](N)C(=O)NCc1ccccc1, the minimal effective dose (Mus musculus [5]) is reported as 16 mg/kg, the “Ratio TD50/ED50” value (Mus musculus [16]) is reported as 4.7 and the “Ratio TD50/ED50” value (Mus musculus [10]) is reported as 2.4. The Activity (Mus musculus [2]) was “inactive” and the TD50 at 0.5 h [4] was > 500 mg/kg.

In the case of CC(=O)N[C@@H](C(=O)NCc1ccccc1)C(C)C, the ED50 (Mus musculus [6]) is reported as < 100 mg/kg and the TD50 at 0.5 h [1] is reported as > 300 mg/kg.

In the case of CCCC[C@@H](N)C(=O)NCc1ccccc1, the ED50 (Mus musculus [7]) is reported as > 71 mg/kg, the ED50 (Mus musculus [5]) is reported as 23 mg/kg and the ED50 (Mus musculus [8]) is reported as 93 mg/kg.

C=CCOCC(N)C(=O)NCc1ccccc1 (racemic) gave an ED50 (Mus musculus [7]) of 75 mg/kg, an ED50 (Mus musculus [5]) of 45 mg/kg and a minimal effective dose (Mus musculus [8]) of 130 mg/kg. The Activity (Mus musculus [17]) was 12%.

For N[C@H](CCO)C(=O)NCc1ccccc1, the ED50 (Mus musculus [7]) was > 67 mg/kg, the ED50 (Mus musculus [5]) was > 160 mg/kg and the ED50 (Mus musculus [8]) was > 120 mg/kg.

Molecule CC(=O)NC(C)C(=O)NCc1ccccc1 (racemic) has an ED50 (Mus musculus [6]) of 76 mg/kg and a TD50 at 0.5 h [1] of 450 mg/kg.

With COC[C@H](NC(C)=O)C(=O)NCc1ccccc1 the TD50 at 0.5 h [1] was > 300 mg/kg.

With CC(=O)NC(CN1CCOCC1)C(=O)NCc1ccccc1 (racemic) the ED50 (Mus musculus [6]) was < 100 mg/kg and the TD50 at 0.5 h [1] was 300 mg/kg.
